Format in all cases: functional, cell-based
The subject of one test is HCT-116. The experiment in a line: Cytotoxicity against human HCT116 cells assessed as reduction in cell viability after 72 hrs by MTT assay. The note with it: HCT-116, 72 h. The method in brief:
(§1)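 Human cancer cells grown in 96-well plates and exposed for 72 h at 37 °C under 5% CO2. Survival rates read by MTT assay, with doxorubicin as positive control. IC50 reported as the mean of triplicate determinations.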

Another test has as its system MDA-MB-231. Briefly: Cytotoxicity against human MDA-MB-231 cells assessed as reduction in cell viability after 72 hrs by MTT assay. The note with it: MDA-MB-231, 72 h. The method in brief: as §1
(In general: Tetrazolium dyes change colour on reduction, which living cells bring about.)

The next test has as its system BEL-7404 tumor cell line. Briefly: Cytotoxicity against human Bel7404 cells assessed as reduction in cell viability after 72 hrs by MTT assay. The note with it: BEL-7404, 72 h. The procedure, abridged: as §1
The next test concerns A549. Briefly: Cytotoxicity against human A549 cells assessed as reduction in cell viability after 72 hrs by MTT assay. The note with it: A549, 72 h. The method in brief: as §1

pIC50: −log10 of the molar value.

As for `C/C=C(/C)C(=O)O[C@H]1[C@@H](O)[C@@H]2[C@H](OC(=O)[C@H]2COC)[C@@H](OC(=O)C(C)C)[C@@](C)(O)C(=O)CC[C@H]1C`, the negative logarithm of the IC50 (pIC50) is 4.30 in the test on HCT-116, less than 4.00 in the test with MDA-MB-231, 4.14 with BEL-7404 tumor cell line and less than 4.00 in the test on A549.
As to `C/C=C(/C)C(=O)O[C@@H]1[C@H]2OC(=O)[C@@H](COC)[C@@H]2[C@H](O)[C@H](OC(=O)CC(C)C)[C@H](C)CCC(=O)[C@]1(C)O`, the pIC50 with HCT-116 was 4.15; in the test with MDA-MB-231, less than 4.00; with BEL-7404 tumor cell line, 4.10; in the test on A549, less than 4.00.
Take `C=C1C(=O)O[C@H]2[C@H]1[C@H](O)[C@H](OC(=O)/C(C)=C\C)[C@H](C)CCC(=O)[C@](C)(O)[C@@H]2OC(=O)C(C)C`: the negative-log IC50 (pIC50) with HCT-116 is 6.06; with MDA-MB-231, 5.69; in the test with BEL-7404 tumor cell line it was 5.74; in the test on A549, 4.92.
Take `C=C1C(=O)O[C@H]2[C@H]1[C@@H](O)[C@]1(O)O[C@@H](C[C@H]1C)C[C@](C)(O)[C@@H]2OC(=O)C(C)C`: the negative-log IC50 (pIC50) is less than 4.00 in the test with HCT-116, less than 4.00 in the test with MDA-MB-231, 4.09 in the test on BEL-7404 tumor cell line and less than 4.00 in the test on A549.
Turning to `C=C1C(=O)O[C@H]2[C@H]1[C@H](O)[C@]1(O)O[C@@H](C[C@H]1C)C[C@](C)(O)[C@@H]2OC(=O)/C(C)=C\C`, the negative-log IC50 (pIC50) in the test on HCT-116 was 4.43; with MDA-MB-231, less than 4.00; with BEL-7404 tumor cell line it was 4.16; in the test on A549 it was less than 4.00.
`C=C1C(=O)O[C@H]2[C@H]1[C@H](OC(=O)C(C)C)C(=O)[C@H](C)CCC[C@](C)(O)[C@@H]2OC(=O)C(C)C`: the negative-log IC50 (pIC50) in the test with HCT-116 was 5.58; in the test on MDA-MB-231 it was 5.13; with BEL-7404 tumor cell line, 5.14; in the test with A549, 4.52.
Regarding `C=C1C(=O)O[C@H]2[C@H]1[C@H](OC(=O)/C(C)=C\C)C(=O)[C@H](C)CCC[C@](C)(O)[C@@H]2OC(=O)C(C)C` (relative stereo), the pIC50 is 5.26 in the test with HCT-116, 5.12 with MDA-MB-231, 5.13 in the test with BEL-7404 tumor cell line and 4.74 with A549.
On to `C=C1C(=O)O[C@H]2[C@H]1[C@@H](O)[C@]1(O)O[C@@H](C[C@H]1C)C[C@](C)(O)[C@@H]2OC(=O)/C(C)=C\C` (relative stereo), for which the pIC50 is less than 4.00 in the test on HCT-116, less than 4.00 in the test on MDA-MB-231, 4.25 with BEL-7404 tumor cell line and less than 4.00 in the test on A549.
Turning to `C/C=C(/C)C(=O)O[C@H]1[C@@H](O)[C@@H]2[C@H](OC(=O)[C@H]2COC)[C@@H](OC(=O)/C(C)=C\C)[C@@](C)(O)C(=O)CC[C@H]1C` (relative stereo), the pIC50 is 4.44 with HCT-116, less than 4.00 in the test on MDA-MB-231, 4.06 in the test with BEL-7404 tumor cell line and less than 4.00 in the test with A549.
As for `C/C=C(/C)C(=O)O[C@H]1[C@@H](O)[C@@H]2[C@H](OC(=O)[C@H]2COC)[C@@H](OC(=O)C(C)CC)[C@@](C)(O)C(=O)CC[C@H]1C` (relative stereo), the negative logarithm of the IC50 (pIC50) in the test with HCT-116 is 4.24; with MDA-MB-231, less than 4.00; with BEL-7404 tumor cell line, 4.20; in the test on A549, 4.04.
On to `COc1cccc2c1C(=O)c1c(O)c3c(c(O)c1C2=O)C[C@@](O)(C(=O)CO)C[C@@H]3O[C@H]1C[C@H](N)[C@H](O)[C@H](C)O1` [DOXORUBICIN], for which the negative logarithm of the IC50 (pIC50) was 8.15 with HCT-116, 6.89 with MDA-MB-231, 6.89 in the test on BEL-7404 tumor cell line and 7.82 in the test with A549.

As a reminder, the pIC50 is −log10 of the IC50, conventionally taken in molar units.
